The source of these data is ChEMBL document CHEMBL1156702, “Synthesis and molecular modelling of unsaturated exomethylene pyranonucleoside analogues with antitumor and antiviral activities” (Eur J Med Chem, 2008).

Data set [1] in a line: Cytotoxicity against human H4 cells after 72 hrs. The format is cell-based. In short, it runs like this: (§1)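 Cells kept in DMEM with 5% foetal calf serum, L-glutamine, penicillin/streptomycin at 37 °C, 5% CO2. Seeded cells exposed to 3-fold serial dilutions (starting 0.5 mg/mL; DMSO stock, final DMSO <0.1%) for 72 h at 37 °C. Treated wells (n=2) compared with controls (n=24). CC50 taken from concentration-effect curve.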

Data set [2] can be described thus: Cytotoxicity against human Caco-2 cells after 72 hrs. The class given is cell-based. In outline:
as §1

Data set [3] is described as follows: Ratio of CC50 for human Caco-2 cells to IC50 for rotavirus RF assessed by inhibition of infectivity following virus attachment.

With `C=C1[C@@H](CO)O[C@H](n2ccc(=O)[nH]c2=O)[C@@H](O)[C@H]1O`, the CC50 at 72 h in data set [1] was 1850 µM.
Same read-out and setting: the same measure for `O=C1C=C[C@@H](n2ccc(=O)[nH]c2=O)O[C@@H]1CO`: 2100 µM; for `C=C1C=C[C@@H](n2ccc(=O)[nH]c2=O)O[C@@H]1CO`: 2120 µM.
Same read-out and setting: the same measure for `C=C1C=C[C@@H](n2ccc(=O)[nH]c2=O)O[C@@H]1COC(c1ccccc1)(c1ccccc1)c1ccccc1`: 1040 µM.
With `Cc1cn([C@H]2C[C@H](N=[N+]=[N-])[C@@H](CO)O2)c(=O)[nH]c1=O` [ZIDOVUDINE], the CC50 at 72 h in data set [2] is 56.1 µM. Moreover, in data set [3], the “Ratio CC50/IC50” value was determined as 2.5.

As usually defined, the CC50 is the concentration that lowers cell viability or growth by half. Low values mean greater toxicity to the cells, high ones lower toxicity to the cells.
